For one experiment, the target named is T1, NbUGT72AY1-R91A (Nicotiana benthamiana, UniProt A0A8K1ZRH3, R91A).
T1 sequence (A0A8K1ZRH3 1-477 R91A): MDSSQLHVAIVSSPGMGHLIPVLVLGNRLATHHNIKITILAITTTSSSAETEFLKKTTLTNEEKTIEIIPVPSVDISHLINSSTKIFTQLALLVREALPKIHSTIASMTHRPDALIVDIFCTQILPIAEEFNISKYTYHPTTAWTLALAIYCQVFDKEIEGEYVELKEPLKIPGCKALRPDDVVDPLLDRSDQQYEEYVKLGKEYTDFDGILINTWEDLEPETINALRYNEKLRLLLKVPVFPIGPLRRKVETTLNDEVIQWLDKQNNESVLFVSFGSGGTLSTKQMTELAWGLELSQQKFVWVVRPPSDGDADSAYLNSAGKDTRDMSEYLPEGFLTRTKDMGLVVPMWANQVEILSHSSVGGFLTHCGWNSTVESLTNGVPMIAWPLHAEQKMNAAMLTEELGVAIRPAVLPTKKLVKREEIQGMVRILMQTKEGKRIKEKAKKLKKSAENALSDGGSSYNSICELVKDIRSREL
Put plainly: UDP-Glo glycosyltransferase assay, kinetics of mutant. The class given is biochemical.

The test system of the next experiment is Alternaria alternata. The note with it: in vitro and in vivo; ref Sun et al., 2014; cited from earlier work.
A further experiment concerns the target T2, NbUGT72AY1-R91M (Nicotiana benthamiana, UniProt A0A8K1ZRH3, R91M).
T2 sequence (A0A8K1ZRH3 1-477 R91M): T1 sequence (A0A8K1ZRH3 1-477 R91A) with A91M
In words: UDP-Glo glycosyltransferase assay, kinetics of mutant. The class given is biochemical.

Experiment [1] has as its system StUGT72AY2-chimera (Potato-Tobacco-Potato). In words: UDP-Glo glycosyltransferase assay, chimeric mutant. The class given is biochemical, Solanum tuberosum. To be noted: Figure 5B and 5D. The method, boiled down: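 N-terminal GST-fusion enzyme expressed in E. coli BL21(DE3) pLysS (1 mM IPTG, 18°C overnight) and glutathione-eluted. Reaction: 2 μg protein, 100 μM UDP-glucose, and varied acceptor substrate (in DMSO) in 50 mM Tris-HCl pH 7.0, 30°C for 20 min. Stopped with HCl, neutralized with Trizma base, then UDP-Glo luminescence after 30 min dark. Michaelis–Menten or Hill fits from at least three repeats.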

For another experiment, the target named is T3, NbUGT72AY1-R91F (Nicotiana benthamiana, UniProt A0A8K1ZRH3, R91F).
T3 sequence (A0A8K1ZRH3 1-477 R91F): T1 sequence (A0A8K1ZRH3 1-477 R91A) with A91F
Put plainly: UDP-Glo glycosyltransferase assay, kinetics of mutant. The class given is biochemical.

The target in the next experiment is T4, NbUGT72AY1 (Nicotiana benthamiana, UniProt A0A8K1ZRH3).
T4 sequence (A0A8K1ZRH3 1-477): T1 sequence (A0A8K1ZRH3 1-477 R91A) with A91R
Put plainly: UDP-Glo glycosyltransferase assay, acceptor substrate kinetics. The class given is biochemical.

Substitutions are numbered along the chain they refer to.

As for `COc1cc2ccc(=O)oc2cc1O` [scopoletin], the Ki at NbUGT72AY1-R91A was determined as 3.3 ± 0.7 µM; at NbUGT72AY1-R91M, 27.3 ± 4.2 µM; on NbUGT72AY1-R91F, 0.9 ± 0.3 µM; at NbUGT72AY1 (Ki, Fig S14b series, wild type R91, substrate scopoletin) it was 10.7 ± 2.2 µM; at NbUGT72AY1 (substrate inhibition (Ki), as stated in the abstract), 4 µM. Also, the antifungal activity entry in the experiment with Alternaria alternata is on record as “strong antifungal activity”. Besides, the Vi at NbUGT72AY1-R91M (Fig S14b, mutant R91M, substrate scopoletin) was determined as 13.1 ± 6.1 nmol/min/mg; on NbUGT72AY1 (Fig S14b series, wild type R91, substrate scopoletin), 4.4 ± 2.3 nmol/min/mg. Further, the “enzymatic activity of the chimeric mutant with the substrate” value in experiment [1] is “inactive”. The Vmax on NbUGT72AY1 (Figure 5A series, wild type, substrate scopoletin) is listed as 264.3 nmol/min/mg.
